sPLA2-III inh: Inhibits HGIII-sPLA2 liposome hydrolysis, primary screen; Q9NZ20; QFRET BODIPY PC-A2 liposome hydrolysis, fluorescence; inhibition, % at 12.2 µM; hit rate 0.56% among 370,000; AID 743126;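 active = inhibition above mean plus 3 SD of compounds lying within the high and low control bounds, cut at about 19% in these data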;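 also: 0% = median of test compound wells and 100% = no enzyme DMSO wells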
Arrestin-AP2 inh: human beta-arrestin and AP2 interaction inhibition; FITC-arrestin peptide / GST-AP2 beads, flow cytometry; AP2 beta2 appendage carries R879A mutation; inhibition, % at 10 µM; hit rate 0.31% among 340,000;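 active = inhibition above a set limit, near 3 SD of compounds lacking own fluorescence, cut at about 54% in these data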;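 also: plate controls were DMSO wells for no effect and 5 µM unlabelled arrestin peptide for full effect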
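System: GST-tagged AP2 beta2-adaptin appendage (R879A) on 4 µm glutathione beads / Reagent: FITC-arrestin peptide, 50 nM / Detection: HyperCyt-sampled flow cytometry, FL1 channel, ex 488/em 535 nm / Timing: 12 min plus 1 h, RT / Buffer or medium: PBS plus Tween 20 (0.05%) and BSA (0.1%)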
M18AAP inhibitor: blocks P. falciparum M18 aspartyl aminopeptidase. recombinant PfM18AAP, H-Glu-NHMec fluorogenic cleavage. inhibition, % at 7.35 µM. hit rate 1.2% among 290,000. AID 1822;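 active = inhibition above the campaign mean inhibition over all tested compounds plus 3 SD, cut at about 28% in these data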;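 also: 0% = plate median of test compound wells and 100% = 2 mM ZnCl2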
NRP1-CendR mod: modulators of CendR peptide binding to human neuropilin-1; O14786; FAM-RPARPAR peptide binding to NRP-1, fluorescence polarization; inhibition, % at 25 µM; hit rate 0.85% among 360,000; AID 602438;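 active = inhibition or corrected inhibition above about 18%, plus a signal ratio from 0.5 to 1.5, limit read from the data, passing the limit was not always enough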
Lipid droplet: hepatic lipid droplet formation modulation | inhibition, % at 6.5 µM | AID 1656 | AML12 mouse hepatocytes, oleate lipid droplets, BODIPY imaging | hit rate 0.4% among 240,000;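 active = lipid droplet intensity inhibited by at least 50%, with more than 500 cells counted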
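System: AML12 hepatocytes (mouse). Probe or stimulus: oleic acid at 100 µM to induce lipid droplet formation. Times: overnight treatment with compound plus oleate. Detection: Image-based BODIPY and DAPI two-channel analysis. Evaluation: percent inhibition of filter-corrected integrated lipid droplet intensity per well.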
m5-HT2A agonist: activates the mouse 5-HT2A serotonin receptor; P35363; AID 624169; hit rate 0.66% among 360,000; CHO-K1 mHTR2A beta-arrestin complementation, luminescence; percent of 30 µM serotonin response; activation, % at 7.6 µM;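 active = activation above a run cutoff, the mean activation of all tested compounds plus 3 SD, cut at about 14% in these data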;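 also: 0% = plate median of compound wells and 100% = 30 µM serotonin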
Target sequence (P35363 whole entry, looked up): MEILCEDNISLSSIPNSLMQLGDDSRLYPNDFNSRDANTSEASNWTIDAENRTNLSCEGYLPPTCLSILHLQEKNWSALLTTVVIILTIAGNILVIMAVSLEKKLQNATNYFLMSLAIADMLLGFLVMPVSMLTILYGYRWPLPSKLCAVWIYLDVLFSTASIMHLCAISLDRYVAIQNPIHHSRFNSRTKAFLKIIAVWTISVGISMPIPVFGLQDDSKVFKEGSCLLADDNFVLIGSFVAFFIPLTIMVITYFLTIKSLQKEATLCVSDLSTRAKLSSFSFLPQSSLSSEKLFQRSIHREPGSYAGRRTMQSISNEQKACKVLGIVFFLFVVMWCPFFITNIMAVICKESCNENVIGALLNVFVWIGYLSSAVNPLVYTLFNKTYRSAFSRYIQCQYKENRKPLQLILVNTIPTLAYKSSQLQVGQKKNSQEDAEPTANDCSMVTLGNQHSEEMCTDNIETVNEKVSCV
The depositor's hits bear a star; . = no result shown. This is a sample that favours compounds with a hit; in the whole collection about 3.3% have one here.

SMILES | sPLA2-III inh | Arrestin-AP2 inh | M18AAP inhibitor | NRP1-CendR mod | Lipid droplet | m5-HT2A agonist
O=C(c1ccccc1)c1c2c(cc3sc4ccccc4[n+]13)-c1cccc3cccc-2c13 | 23.4* | 34.5 | 11.7 | 6.0 | -66.7 | 7.7
Cc1cc(C)cc(C(=O)Nn2cnnc2)c1 | 10.5 | -0.4 | 31.4* | 10.8 | -4.5 | 0.7
CC(C)c1ccc(C(=O)N2CCCC(c3cc(C(=O)Nc4ccc5c(c4)OCO5)no3)C2)cc1 (stereo not drawn) | 5.7 | . | . | 22.4* | . | -3.0
OC[C@@H]1CN(Cc2ccc(-c3ccccc3)cc2)C[C@H](n2cnc3c(NCc4ccco4)ncnc32)O1 | -44.9 | . | . | -8.4 | . | 18.4*
OCCn1c(-c2ccc(F)cc2)csc1=Nc1ccccc1 | -1.1 | 2.9 | 40.5* | 0.3 | -13.9 | 4.1
COc1ccc(C2CC(O)(c3ccccc3)Oc3cc(OC)ccc32)cc1 (stereo not drawn) | -19.3 | 30.8 | . | 26.4* | 10.4 | -5.6
Fc1cccc(Cl)c1CSc1nnc2ccccn12 | 2.0 | -0.9 | -11.5 | 3.9 | 3.0 | -1.3
CC(=O)c1cccc(NC(=S)Nc2cccc3ccccc23)c1 | 10.8 | -1.8 | -9.3 | 6.5 | -0.4 | -3.0
C[C@@H](NC(=O)[C@@H]1CCCN1C(=O)[C@@H]1CCCN1C(=O)OC(C)(C)C)c1ccccc1 | 4.9 | . | . | 3.4 | . | 0.1
CC(C)c1ccc(S(=O)(=O)/N=C2\C=C(NS(=O)(=O)c3ccccc3)C(=O)c3ccccc32)cc1 | -5.7 | -2.8 | 4.3 | 30.6* | -7.8 | 1.6
COc1ccc(Cl)cc1-c1noc([C@@H]2O[C@H](CO)[C@@H](O)[C@H]2O)n1 | 3.6 | . | . | -3.0 | . | 2.3
C=CCN1C(=O)C2(NNc3ccccc3O2)c2ccccc21 (stereo not drawn) | -2.9 | 2.4 | 31.4* | -111.9 | 0.3 | 8.7
Cc1cccc(C)c1OCC(=O)NNC(=O)CCCn1c(=O)oc2ccccc21 | -0.1 | -7.1 | . | -1.6 | . | 10.5
Cc1ccc(CNC(=O)N2CCN(C)CC2)cc1 | 8.2 | 13.5 | -0.9 | -4.4 | -22.7 | -5.8
CC1=C(C(=O)N(C(C)C)C(C)C)CC(CC(=O)NCc2cccc3ccccc23)C(=O)N1Cc1ccccc1 (stereo not drawn) | -6.6 | . | . | 9.8 | . | 10.0
CCCOc1ccc(N2C(=O)CC(N3CCN(CCN=CC4C(=O)CC(C)(C)CC4=O)CC3)C2=O)cc1 (stereo not drawn) | 2.9 | -2.2 | -3.7 | 24.9* | 9.1 | 0.9
Cc1oc(-c2ccc(C(F)(F)F)cc2)nc1CN(Cc1ccccn1)C[C@@H]1CCC(=O)N1 | -0.2 | 1.1 | 4.6 | 30.7* | -10.0 | -4.6
N#Cc1ccsc1NC(=O)CN1CCN(c2ccc(O)cc2)CC1 | -1.7 | -4.2 | 30.0* | -5.7 | 24.9 | -1.1
COCCCn1c(-c2ccc(OC)cc2)nc2c1c(=O)[nH]c(=O)n2Cc1ccccc1 | -3.6 | -3.9 | 3.2 | -5.9 | -2.8 | -4.1
CC1CCCCC1NC(=O)CSc1ncnc2sccc12 (stereo not drawn) | -3.9 | . | . | 22.2* | . | 3.6
CCOC(=O)c1c(NC(=O)COC(=O)Cn2cnc3ccccc32)sc2c1CCC(C)C2 (stereo not drawn) | -9.6 | -3.1 | -4.3 | 33.3* | 13.0 | 5.6
CN1CCN(C(=O)C2=NOC3(C2)C(=O)Nc2ccccc23)CC1 (stereo not drawn) | 5.4 | . | . | -0.3 | . | 4.3
COC(=O)CCc1c(C)[nH]c(C(=O)OCc2ccccc2)c1C | -11.1 | 11.7 | 3.7 | 19.5* | . | 5.1
NS(=O)(=O)c1ccc(-c2ccc(C=O)o2)cc1 | -1.2 | 8.3 | 0.1 | -10.2 | -8.4 | 5.0
CCCN(CC1CC1)c1cc2c(c3c1ccn3C)C1CCC2O1 (stereo not drawn) | 5.6 | . | . | 21.6* | . | 1.5
SMILES | sPLA2-III inh | Arrestin-AP2 inh | M18AAP inhibitor | NRP1-CendR mod | Lipid droplet | m5-HT2A agonist
Cc1ccc(NC2c3ncccc3C(=O)N2c2ccccc2C)cc1C (stereo not drawn) | 2.9 | 8.2 | 28.9* | -19.3 | . | -1.1
CCOC(=O)c1ccccc1NC(=O)CN1C(=O)NC(C)(CCc2ccccc2)C1=O (stereo not drawn) | -17.2 | 6.0 | . | 6.9 | . | -4.8
COCCNC(=O)CN1CCCCCC1 | 4.0 | 13.8 | -1.0 | 25.9* | 24.3 | -1.0
CC(=O)Nc1ccc(S(=O)(=O)N2CCCC2)cc1 | -0.6 | -3.7 | 1.6 | 6.8 | -2.0 | -0.6
O=C(c1ccc(N2CCC3(CC2)OCCO3)c([N+](=O)[O-])c1)N1CCOCC1 | -4.4 | -20.8 | 2.6 | -10.3 | 9.5 | 8.7
ClN=C1C=CC=CC1=NCl | . | . | . | 19.0 | . | -0.1
Cc1ccc(/C=N/c2sc3c(c2C#N)CCC3)s1 | -0.4 | -9.4 | 20.1 | 0.8 | 3.2 | 0.1
C/C(=N/NS(=O)(=O)c1cc(C)ccc1C)c1ccncc1 | 6.5 | -12.7 | 30.6* | 14.5 | -18.7 | 3.3
COC(=O)[C@]12C[C@H](CC(=O)NCc3cccc(C(F)(F)F)c3)C(=O)N(Cc3ccc4c(c3)OCO4)C1=C[C@H](C(C)(C)C)O[C@@H]2C | -3.5 | . | . | . | . | .
COc1ccc(S(=O)(=O)/N=C2\C=C(Nc3ccc(O)cc3)C(=O)c3ccccc32)cc1 | -38.9 | 8.0 | 18.2 | 17.8 | -53.3 | -13.1
Cc1c(Cl)cccc1NC(=S)NCc1cccn1C | 13.1 | 11.6 | -4.3 | 28.3* | -3.0 | 6.8
COc1ccc(/C(C)=N/Nc2ccc(C(=O)O)cc2)c(OC)c1 | -0.3 | 8.0 | 28.5* | 3.9 | 14.3 | 2.1
CCOc1ccccc1N1CCN(C(=O)c2ccncc2)CC1 | -4.0 | 3.6 | 2.5 | 43.2* | 3.3 | -3.9
CC(=O)Nc1nc2ncccn2c1-c1ccc(C)cc1 | 5.2 | . | . | . | . | .
CC(NC(=S)NCCCN1CCOCC1)C12CC3CC(CC(C3)C1)C2 (stereo not drawn) | 7.7 | 4.8 | -11.8 | 26.7* | 8.3 | -0.7
Cc1snc(S(=O)(=O)/C(C#N)=N/Nc2cccc(C(F)(F)F)c2)c1C#N | . | 1.7 | 8.4 | 26.9* | 8.6 | 5.1
O=C(c1ccc2ncsc2c1)N1CCN(c2ccccc2Cl)CC1 | -2.3 | -24.2 | 0.5 | -1.1 | 5.3 | 0.4
O=[N+]([O-])c1ccc(CN2CCN(c3ncccn3)CC2)cc1 | 7.3 | 9.9 | 1.3 | -3.6 | . | 12.3
Nc1ccn([C@@H]2O[C@H](C(=O)NCCc3ccc(F)cc3)[C@@H](O)[C@H]2O)c(=O)n1 | 4.9 | . | . | 0.5 | . | -1.2
Cn1ccnc1SCC(=O)Nc1ccc(Cl)cn1 | 2.7 | 5.7 | 10.3 | 18.3* | 0.2 | -3.9
Cc1cc(=O)n2nc(N3CCCC(C(=O)N4CCOCC4)C3)sc2n1 (stereo not drawn) | 8.1 | -1.2 | 0.6 | 44.4* | -4.6 | 4.4
CC1CCCN(C(=O)COC(=O)C2=COCCO2)C1 (stereo not drawn) | -0.1 | -15.1 | . | -4.5 | . | -1.4
CCCC/C=C1/[C@@H](CC)N(Cc2ccc(OC)cc2OC)C2=N[C@@H](c3ccccc3)CC(=O)N21 | 1.2 | . | . | . | . | .
Cc1onc(-c2ccc(Cl)cc2Cl)c1-c1csc(COc2ccccc2)n1 | -10.3 | 7.2 | 4.4 | 27.4* | -25.2 | 1.2
NC(=O)C1CCN(C(=O)CC2(CC(=O)O)CCCCC2)CC1 | 3.0 | 15.3 | 1.9 | 26.8* | -3.1 | 4.3
COc1ccc2nc3cc(Cl)ccc3c(Nc3cc(CN4CCCC4)c(O)c(CN4CCCC4)c3)c2n1 | -16.4 | . | 28.3* | 0.4 | -28.9 | -1.0
CC(=O)Nc1ccc(C(=O)Nc2cccc(S(=O)(=O)N(C)c3ccccc3)c2)cc1 | -11.7 | -17.0 | . | 26.0* | . | 6.7
CN(C(=O)c1ccc(Cl)cc1)c1ccc(OCC(=O)Nc2cc(C(=O)O)ccc2Cl)cc1 | -23.1 | . | . | . | . | .
